From ChEMBL document CHEMBL1122651, “5-Aryl-3-azabicyclo[3.2.0]heptan-6-one ketals, compounds with morphine-like analgesic activity” (J Med Chem, 1984)

Legend:
Rattus norvegicus [1] = organism: Rattus norvegicus; assay: Concentration of drug required to inhibit the stereospecific binding of [3H]-naloxone (5 nM) to homogenates of rat brain minus cerebellum in the absence of 100 mM NaCl; type: functional, organism-based
Rattus norvegicus [2] = organism: Rattus norvegicus; assay: (§1) Concentration of drug required to inhibit the stereospecific binding of [3H]naloxone (5 nM) to homogenates of rat brain minus cerebellum in the presence of 100 mM NaCl; type: functional
Method in brief: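 Displacement of [3H]naloxone (5 nM) from stereospecific sites in rat brain homogenate (minus cerebellum), run with 100 mM NaCl added. Eight displacing ligand concentrations, each analysis in triplicate. Value is the drug concentration giving 50% inhibition of binding.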

Rattus norvegicus [3] = organism: Rattus norvegicus; assay: animal or person; settings: po
Rattus norvegicus [4] = organism: Rattus norvegicus; assay: as §1
Rattus norvegicus [5] = organism: Rattus norvegicus; settings: Brain, at 0.78 µM
Rattus norvegicus [6] = organism: Rattus norvegicus; settings: Brain, at 25 µM
Rattus norvegicus [7] = assay: Analgesic activity of subcutaneously administered compound was determined by the inflamed rat-paw reversal of abnormal (three-legged) gait; 0.06-2.0; settings: sc
Rattus norvegicus [8] = assay: Analgesic activity of intraperitoneally administered compound was determined by the inflamed rat-paw reversal of abnormal (three-legged) gait; type: functional; settings: ip
Method in brief: (§2)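 Rats with an inflamed paw and abnormal three-legged gait, dosed with compound or vehicle. Reversal of the abnormal gait is scored. A reduction of abnormal gait of at least 50% counts as a positive analgesic response. ED50 and 95% confidence limits by Finney's linear arc sine transformation.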

Rattus norvegicus [9] = organism: Rattus norvegicus; assay: Ability to displace [3H]naloxone binding from homogenates of rat brain minus cerebellum at the concentration of 0.78 uM
Method in brief: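 Competition binding of [3H]naloxone to rat brain homogenate with cerebellum removed. Pert–Snyder procedure as modified by Ong et al. Percent inhibition of stereospecific binding read at a single drug concentration of 0.78 μM.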

Rattus norvegicus [10] = assay: Analgesic activity of perorally administered compound was determined by the inflamed rat-paw reversal of abnormal (three-legged) gait; type: functional; settings: po; method in brief: as §2
Rattus norvegicus [11] = assay: Analgesic activity of intraperitoneally administered compound was determined by the inflamed rat-paw reversal of abnormal (three-legged) gait; 8/10 Active; type: functional; settings: ip; method in brief: as §2
Rattus norvegicus [12] = assay: Analgesic activity of intraperitoneally administered compound was determined by the inflamed rat-paw reversal of abnormal (three-legged) gait; R (reject) highest dose tested inactive; type: functional; settings: ip; method in brief: as §2
Rattus norvegicus [13] = assay: Analgesic activity of intraperitoneally administered compound was determined by the inflamed rat-paw reversal of abnormal (three-legged) gait; 4/4 Active; type: functional; settings: ip; method in brief: as §2

Compound	IC50 (Rattus norvegicus [1])	IC50 (Rattus norvegicus [2])	inhibition (Rattus norvegicus [6])	also measured
C=CCN1CC[C@]23CCCC[C@H]2[C@H]1Cc1ccc(O)cc13 [LEVALLORPHAN]	9 nM	34 nM		
COc1ccc2c3c1O[C@H]1[C@@H](O)C=C[C@H]4[C@@H](C2)N(C)CC[C@@]341 [CODEINE]	2600 nM	22000 nM		
CN1CC[C@]23c4c5ccc(O)c4O[C@H]2[C@@H](O)C=C[C@H]3[C@H]1C5.CN1CC[C@]23c4c5ccc(O)c4O[C@H]2[C@@H](O)C=C[C@H]3[C@H]1C5.O=S(=O)(O)O	74 nM		100%	ED50 (Rattus norvegicus [3]): 35 mg/kg; IC50 (Rattus norvegicus [4]): 380 nM; inhibition (Rattus norvegicus [5]): 97%; ED50 (Rattus norvegicus [7]): 0.4 mg/kg
COc1cccc(C23CNCC2CC3(OC)OC)c1 (stereo not drawn)				ED50 (Rattus norvegicus [8]): > 25 mg/kg
C=CCN1CC[C@]23c4c5ccc(O)c4O[C@H]2C(=O)CC[C@@]3(O)[C@H]1C5 [NALOXONE]	46 nM	42 nM		
COC1(OC)CC2CN(C)CC21c1cccc(O)c1 (stereo not drawn)	61 nM	579 nM	99%	ED50 (Rattus norvegicus [8]): ~3 mg/kg; inhibition (Rattus norvegicus [5]): 85%
COc1cccc(C23CN(C)CC2CC3(OC)OC)c1 (stereo not drawn)	9920 nM	62500 nM	61%	inhibition (Rattus norvegicus [9]): 7%; ED50 (Rattus norvegicus [10]): 4 mg/kg
COc1cccc(C23CN(C)CC2CC32OCC(C)(C)CO2)c1.O=C(O)/C=C/C(=O)O (stereo not drawn)				ED50 (Rattus norvegicus [11]): < 25 mg/kg
COC1(OC)CC2CN(C)CC21c1ccc(C)cc1 (stereo not drawn)			62%	ED50 (Rattus norvegicus [12]): 25 mg/kg; inhibition (Rattus norvegicus [9]): 11%
COC1(OC)CC2CN(C)CC21c1ccccc1 (stereo not drawn)			62%	ED50 (Rattus norvegicus [13]): < 25 mg/kg; inhibition (Rattus norvegicus [9]): 13%
COc1cccc(C23CN(C)CC2CC3=O)c1 (stereo not drawn)			22%	ED50 (Rattus norvegicus [12]): 25 mg/kg; inhibition (Rattus norvegicus [5]): 12%
